# Reference: ChEMBL document CHEMBL1129251 (J Med Chem, 1996)
# System: not listed separately
# Assay: Selectivity ratio of Ki of alpha-1 adrenergic receptor to alpha-2 receptor
row,Compound,Ratio
1,C/C=C(/c1c[nH]cn1)c1cccc2ccccc12,0.26
2,CCC(c1c[nH]cn1)c1cccc2ccccc12 (centres undefined),3.48

# Biological target: T1, Adrenergic receptor alpha-2 (Rattus norvegicus, UniProt P22086+P19328+P22909)
# T1 sequence (P22086 whole entry): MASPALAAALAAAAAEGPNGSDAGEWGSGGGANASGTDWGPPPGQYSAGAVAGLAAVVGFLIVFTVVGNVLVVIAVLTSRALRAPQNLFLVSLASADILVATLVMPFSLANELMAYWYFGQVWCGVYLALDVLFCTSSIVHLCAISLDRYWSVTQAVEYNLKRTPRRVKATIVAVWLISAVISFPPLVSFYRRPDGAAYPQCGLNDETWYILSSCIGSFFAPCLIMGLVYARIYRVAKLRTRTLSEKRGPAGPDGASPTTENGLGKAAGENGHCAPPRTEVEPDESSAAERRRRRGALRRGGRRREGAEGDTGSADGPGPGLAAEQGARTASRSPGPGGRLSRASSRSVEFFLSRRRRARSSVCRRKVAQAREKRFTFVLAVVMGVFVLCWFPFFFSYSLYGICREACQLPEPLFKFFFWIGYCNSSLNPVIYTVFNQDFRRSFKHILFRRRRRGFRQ
# T1 sequence (P19328 whole entry): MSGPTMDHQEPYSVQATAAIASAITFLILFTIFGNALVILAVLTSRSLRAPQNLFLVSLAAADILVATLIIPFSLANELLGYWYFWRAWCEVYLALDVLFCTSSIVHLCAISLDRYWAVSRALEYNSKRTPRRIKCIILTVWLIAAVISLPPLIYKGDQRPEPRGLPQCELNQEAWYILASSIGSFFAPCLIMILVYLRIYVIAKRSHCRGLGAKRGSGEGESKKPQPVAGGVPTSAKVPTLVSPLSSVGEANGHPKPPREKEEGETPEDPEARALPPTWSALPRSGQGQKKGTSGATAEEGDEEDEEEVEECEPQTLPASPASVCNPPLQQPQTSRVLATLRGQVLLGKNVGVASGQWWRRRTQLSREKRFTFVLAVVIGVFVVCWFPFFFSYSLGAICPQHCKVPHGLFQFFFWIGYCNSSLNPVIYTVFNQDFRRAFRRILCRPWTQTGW
# T1 sequence (P22909 whole entry): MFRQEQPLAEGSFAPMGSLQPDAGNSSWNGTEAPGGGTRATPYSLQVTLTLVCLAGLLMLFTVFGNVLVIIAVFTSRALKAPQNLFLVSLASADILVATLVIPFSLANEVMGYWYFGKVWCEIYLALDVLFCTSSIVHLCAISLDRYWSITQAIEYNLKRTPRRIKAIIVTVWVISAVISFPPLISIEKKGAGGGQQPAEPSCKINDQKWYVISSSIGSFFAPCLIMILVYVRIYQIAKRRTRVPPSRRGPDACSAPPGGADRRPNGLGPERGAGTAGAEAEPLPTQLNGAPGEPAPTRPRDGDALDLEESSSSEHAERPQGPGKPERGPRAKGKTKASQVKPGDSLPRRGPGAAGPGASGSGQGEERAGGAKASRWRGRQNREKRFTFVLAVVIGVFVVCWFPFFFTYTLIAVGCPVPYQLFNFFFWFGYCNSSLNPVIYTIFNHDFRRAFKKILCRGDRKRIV
# Assay: Alpha-2 adrenergic receptor binding affinity was tested against membrane preparations of rat brain using 0.2 nM [3H]rauwolscine as radioligand
# How it was run: (§1)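 Rat frontal cortex membranes at about 500 µg/mL protein, labelled with [3H]rauwolscine in Tris buffer pH 7.4 containing 10 mM EDTA. Nonspecific binding set by 10 µM phentolamine. 30 °C for 30 min, then filtration and scintillation counting, in triplicate.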
row,Compound,Ki [nM]
1,C/C=C(/c1c[nH]cn1)c1cccc2ccccc12,1474
2,CCC(c1c[nH]cn1)c1cccc2ccccc12 (centres undefined),165

# Biological target: T1, Adrenergic receptor alpha-2
# Assay: Alpha-2 adrenergic receptor binding affinity was tested against membrane preparations of rat brain.
# How it was run: as §1
row,Compound,Ki [nM]
1,c1ccc2c3c(ccc2c1)CCCC3c1c[nH]cn1 (centres undefined),1449
2,C[C@H](N)[C@H](O)c1ccc(O)c(O)c1 [LEVONORDEFRIN],205
3,Cc1cccc(C(C)c2c[nH]cn2)c1C (centres undefined) [MEDETOMIDINE],25

# System: not listed separately
# Assay: Alpha 2 antagonistic adrenoceptor activity in human blood platelets Potency ratio: IC50(medetomidine)/IC50(analog)
# Assay type: functional
# How it was run: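 Inhibition of epinephrine (30-100 µM)-induced primary-wave aggregation in aspirin (1 mM)-treated human platelet-rich plasma, with inhibitor added 1 min before agonist.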
row,Compound,Potency ratio
1,c1ccc2c3c(ccc2c1)CCCC3c1c[nH]cn1 (centres undefined),0.03

# Biological target: T2, Adrenergic receptor alpha-2 (Homo sapiens, UniProt P08913+P18825+P18089)
# T2 sequence (P08913 whole entry): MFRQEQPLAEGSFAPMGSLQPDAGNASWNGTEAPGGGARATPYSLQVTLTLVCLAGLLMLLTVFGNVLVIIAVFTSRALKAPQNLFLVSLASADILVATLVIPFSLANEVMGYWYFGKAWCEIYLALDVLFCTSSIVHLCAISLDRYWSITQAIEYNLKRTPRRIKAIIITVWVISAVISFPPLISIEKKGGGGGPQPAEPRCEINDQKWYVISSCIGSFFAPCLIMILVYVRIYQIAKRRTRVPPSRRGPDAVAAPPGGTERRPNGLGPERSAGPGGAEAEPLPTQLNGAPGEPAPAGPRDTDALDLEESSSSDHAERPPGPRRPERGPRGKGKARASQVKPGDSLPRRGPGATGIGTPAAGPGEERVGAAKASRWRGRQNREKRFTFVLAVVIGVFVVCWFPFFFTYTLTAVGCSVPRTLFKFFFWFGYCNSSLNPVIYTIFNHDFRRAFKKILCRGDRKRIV
# T2 sequence (P18825 whole entry): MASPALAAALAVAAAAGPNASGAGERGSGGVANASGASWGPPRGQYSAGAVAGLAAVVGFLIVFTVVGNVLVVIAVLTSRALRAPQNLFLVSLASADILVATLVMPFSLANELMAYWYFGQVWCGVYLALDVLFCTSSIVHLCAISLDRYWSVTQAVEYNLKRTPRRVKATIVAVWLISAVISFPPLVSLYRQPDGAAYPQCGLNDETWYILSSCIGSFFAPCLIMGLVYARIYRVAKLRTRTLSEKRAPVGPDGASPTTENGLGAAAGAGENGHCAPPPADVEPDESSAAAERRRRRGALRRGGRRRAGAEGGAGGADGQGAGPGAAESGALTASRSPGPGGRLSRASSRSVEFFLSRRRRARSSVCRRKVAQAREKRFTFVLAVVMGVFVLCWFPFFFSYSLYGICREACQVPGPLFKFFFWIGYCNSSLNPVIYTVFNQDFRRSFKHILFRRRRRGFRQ
# T2 sequence (P18089 whole entry): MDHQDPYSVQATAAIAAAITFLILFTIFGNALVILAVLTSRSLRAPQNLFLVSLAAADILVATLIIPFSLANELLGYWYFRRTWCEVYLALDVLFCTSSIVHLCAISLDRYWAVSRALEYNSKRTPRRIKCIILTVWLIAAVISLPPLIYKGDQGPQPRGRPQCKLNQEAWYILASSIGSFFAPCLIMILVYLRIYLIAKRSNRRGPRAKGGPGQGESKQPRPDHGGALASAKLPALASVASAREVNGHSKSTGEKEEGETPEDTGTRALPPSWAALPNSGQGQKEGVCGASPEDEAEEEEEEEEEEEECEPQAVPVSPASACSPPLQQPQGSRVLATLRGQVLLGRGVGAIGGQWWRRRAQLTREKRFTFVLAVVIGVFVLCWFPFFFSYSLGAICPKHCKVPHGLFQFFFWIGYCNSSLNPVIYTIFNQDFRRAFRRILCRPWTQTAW
# Assay: Alpha-2 adrenergic receptor antagonistic activity in human blood platelets.
# Assay type: functional, tissue-based
# How it was run: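 Human platelet-rich plasma pretreated with 1 mM aspirin. Inhibitor at various concentrations added 1 min before epinephrine (30-100 µM).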
row,Compound,IC50 [nM]
1,c1ccc2c3c(ccc2c1)CCCC3c1c[nH]cn1 (centres undefined),97700

# Biological target: Adrenergic receptor alpha-1 (Rattus norvegicus) (UniProt P15823+P23944+P43140)
# Assay: Antagonistic activity against Alpha-1 adrenergic receptor in rat aorta
# Assay type: functional, tissue-based
# How it was run: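 Rat aorta rings (rats 150-300 g, either sex) contracted by cumulative phenylephrine, with and without the antagonist. KB = [B]/(DR − 1), where DR is the dose ratio in the presence and absence of the antagonist.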
row,Compound,Kb [nM]
1,c1ccc2c3c(ccc2c1)CCCC3c1c[nH]cn1 (centres undefined),136

# Biological target: T3, Adrenergic receptor alpha-1 (Rattus norvegicus, UniProt P15823+P23944+P43140)
# T3 sequence (P15823 whole entry): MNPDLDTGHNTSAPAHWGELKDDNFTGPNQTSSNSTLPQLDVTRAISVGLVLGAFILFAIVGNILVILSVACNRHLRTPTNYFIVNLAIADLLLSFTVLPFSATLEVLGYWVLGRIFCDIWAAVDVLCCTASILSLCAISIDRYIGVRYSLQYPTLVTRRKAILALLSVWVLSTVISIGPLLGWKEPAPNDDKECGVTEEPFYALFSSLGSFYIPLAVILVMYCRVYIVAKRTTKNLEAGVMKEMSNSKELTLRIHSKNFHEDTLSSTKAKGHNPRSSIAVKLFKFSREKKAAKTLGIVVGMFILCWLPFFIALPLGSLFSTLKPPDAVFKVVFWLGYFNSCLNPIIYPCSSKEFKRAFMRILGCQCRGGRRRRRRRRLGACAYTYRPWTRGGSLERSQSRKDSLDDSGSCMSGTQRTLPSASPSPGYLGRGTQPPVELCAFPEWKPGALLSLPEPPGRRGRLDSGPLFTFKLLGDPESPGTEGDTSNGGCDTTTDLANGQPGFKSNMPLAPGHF
# T3 sequence (P23944 whole entry): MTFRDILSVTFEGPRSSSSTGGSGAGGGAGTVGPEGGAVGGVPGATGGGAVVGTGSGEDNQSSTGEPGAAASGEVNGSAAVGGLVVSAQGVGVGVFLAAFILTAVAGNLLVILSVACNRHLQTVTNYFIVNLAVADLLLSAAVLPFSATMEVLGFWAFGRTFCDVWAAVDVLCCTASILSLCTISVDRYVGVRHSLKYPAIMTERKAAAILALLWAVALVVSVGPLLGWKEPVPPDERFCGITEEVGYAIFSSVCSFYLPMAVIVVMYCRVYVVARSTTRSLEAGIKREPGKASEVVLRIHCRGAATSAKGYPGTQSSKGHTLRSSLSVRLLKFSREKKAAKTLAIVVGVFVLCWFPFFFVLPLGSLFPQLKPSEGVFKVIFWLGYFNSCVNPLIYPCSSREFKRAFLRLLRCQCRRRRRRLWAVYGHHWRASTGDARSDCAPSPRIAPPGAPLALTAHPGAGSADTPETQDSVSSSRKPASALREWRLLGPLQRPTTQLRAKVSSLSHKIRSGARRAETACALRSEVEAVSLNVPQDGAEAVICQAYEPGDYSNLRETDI
# T3 sequence (P43140 whole entry): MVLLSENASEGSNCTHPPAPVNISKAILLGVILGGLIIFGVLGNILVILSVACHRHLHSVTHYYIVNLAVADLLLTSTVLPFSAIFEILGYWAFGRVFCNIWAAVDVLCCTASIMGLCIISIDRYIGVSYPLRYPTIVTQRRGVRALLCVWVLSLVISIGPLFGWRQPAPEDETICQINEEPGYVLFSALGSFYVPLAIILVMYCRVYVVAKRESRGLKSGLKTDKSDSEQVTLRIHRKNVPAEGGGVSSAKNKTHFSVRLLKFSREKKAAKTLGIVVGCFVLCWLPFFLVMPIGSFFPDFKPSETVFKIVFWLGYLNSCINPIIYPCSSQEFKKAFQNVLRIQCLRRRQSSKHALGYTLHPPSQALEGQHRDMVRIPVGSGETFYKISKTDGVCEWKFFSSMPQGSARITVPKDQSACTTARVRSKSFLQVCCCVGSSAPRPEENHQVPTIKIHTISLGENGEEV
# Assay: Alpha-1 adrenergic receptor binding affinity in rat brain membranes
# Assay type: cell membranes
# How it was run: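 Rat frontal cortex membranes, washed in 50 mM Tris-HCl/10 mM MgCl2 pH 7.4, at about 300 µg/mL protein. Labelled with 0.1 nM [3H]prazosin in the same buffer. Nonspecific binding set by 10 µM phentolamine. 30 °C for 30 min, then filtration and scintillation counting, in triplicate.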
row,Compound,Ki [nM]
1,c1ccc2c3c(ccc2c1)CCCC3c1c[nH]cn1 (centres undefined),655
2,C[C@H](N)[C@H](O)c1ccc(O)c(O)c1 [LEVONORDEFRIN],9221
3,C/C=C(/c1c[nH]cn1)c1cccc2ccccc12,387
4,CCC(c1c[nH]cn1)c1cccc2ccccc12 (centres undefined),574
